Results: ChEMBL document CHEMBL4190405, “Scaffold-Hopping Approach To Discover Potent, Selective, and Efficacious Inhibitors of NF-κB Inducing Kinase” (J Med Chem, 2018)
Converted amounts (≈) assume the structure as drawn.

Assays:
[1] = Lipophilicity, log D of the compound at pH 7.4 by LC-MS based shake flask method; format: physicochemical; details: buffer
In short: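 LogD at pH 7.4 measured by a high-throughput microscale shake-flask method with LC-MS/MS quantitation.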

[2] = Apparent permeability from apical to basolateral side in MDCK cells; format: ADME, cell-based, Canis lupus familiaris; details: dog
[3] = Volume of distribution in cynomolgus monkey; format: ADME, organism-based, Macaca fascicularis; details: in vivo
[4] = Apparent permeability from basolateral to apical side in MDCK cells; format: ADME, cell-based, Canis lupus familiaris; details: dog
[5] = Volume of distribution in Sprague-Dawley rat; format: ADME, organism-based; details: in vivo
[6] = Oral bioavailability in cynomolgus monkey at 5 mg/kg via gavage administered as single dose; format: ADME, organism-based, Macaca fascicularis; details: in vivo
[7] = Oral bioavailability in Sprague-Dawley rat at 5 mg/kg via gavage administered as single dose; format: ADME, organism-based; details: in vivo
[8] = Volume of distribution in Beagle dog; format: ADME, organism-based, Canis lupus familiaris; details: in vivo
[9] = Volume of distribution in CD-1 mouse; format: ADME, organism-based; details: in vivo
[10] = Oral bioavailability in CD-1 mouse at 5 mg/kg via gavage administered as single dose; format: ADME, organism-based; details: in vivo
[11] = Oral bioavailability in Beagle dog at 5 mg/kg via gavage administered as single dose; format: ADME, organism-based, Canis lupus familiaris; details: in vivo
[12] = Kinetic solubility of the compound; format: physicochemical; details: read-out: Kinetic_solubility

logD [1] | other results | SMILES
0.61 | – | CN1CC[C@@](O)(C#Cc2ccnc(-n3ccc(C(N)=O)n3)c2)C1=O
2 | – | CN1CC[C@@](O)(C#Cc2ccnc(-n3nc(C(N)=O)cc3N)c2)C1=O
1.9 | – | COc1cnc2c(c1)c(C(N)=O)nn2-c1cccc(C#C[C@]2(O)CCN(C)C2=O)c1
1.3 | – | CN1CC[C@@](O)(C#Cc2cccc(-c3nc(C(N)=O)c4ccccn34)c2)C1=O
2.4 | – | COc1ccc2c(-c3cccc(C#C[C@]4(O)CCN(C)C4=O)c3)nc(C(N)=O)n2c1
2.4 | – | CN1CC[C@@](O)(C#Cc2cccc(-n3cc(C(N)=O)c4cccnc43)c2)C1=O
2.6 | – | CN1CC[C@@](O)(C#Cc2cccc(-n3nc(C(N)=O)c4cc(F)ccc43)c2)C1=O
1.6 | – | CN1CC[C@@](O)(C#Cc2cccc(-n3nc(C(N)=O)c4cccnc43)c2)C1=O
1.9 | – | CCOc1ccn2c(-c3cccc(C#C[C@]4(O)CCN(C)C4=O)c3)nc(C(N)=O)c2c1
1.6 | – | CN1CC[C@@](O)(C#Cc2cccc(-c3ccnc(C(N)=O)n3)c2)C1=O
1.9 | – | CN1CC[C@@](O)(C#Cc2ccnc(-n3nc(C(N)=O)c4ccccc43)c2)C1=O
1.6 | – | CN1CC[C@@](O)(C#Cc2cccc(-c3cccc(C(N)=O)n3)c2)C1=O
1.9 | Papp A→B [2]: 73 nm/s; Vd [3]: 1.39 L/kg; Papp B→A [4]: 102 nm/s; Vd [5]: 1.35 L/kg; bioavailability [6]: > 100%; bioavailability [7]: 97%; Vd [8]: 0.778 L/kg; Vd [9]: 1.58 L/kg; bioavailability [10]: 54%; bioavailability [11]: 56%; solubility kinetic [12]: 139 µM (≈ 50.8 µg/mL) | COc1cc(C(N)=O)nc(-c2cccc(C#C[C@]3(O)CCN(C)C3=O)c2)c1
2.1 | – | CN1CC[C@@](O)(C#Cc2cccc(-n3nc(C(N)=O)c4ccccc43)c2)C1=O
1.6 | – | CN1CC[C@@](O)(C#Cc2cccc(-c3cccc(C(N)=O)c3)c2)C1=O
1.8 | – | COc1cc(C(N)=O)nc(-c2cccc(C#C[C@]3(O)CCN(C)C3=O)c2)n1
2.5 | – | CN1CC[C@@](O)(C#Cc2cccc(-c3cc4ccccc4c(C(N)=O)n3)c2)C1=O
2 | – | CN1CC[C@@](O)(C#Cc2ccnc(-n3nc(C(N)=O)cc3C3CC3)c2)C1=O
1.9 | – | CN1CC[C@@](O)(C#Cc2ccnc(-n3nc(C(N)=O)c4c3CCCC4)c2)C1=O
1.7 | – | CN1CC[C@@](O)(C#Cc2cccc(-c3ccc(N)c(C(N)=O)n3)c2)C1=O
2.2 | – | CN1CC[C@@](O)(C#Cc2cccc(-c3nc(C(N)=O)n4ccccc34)c2)C1=O
1 | – | CN1CC[C@@](O)(C#Cc2cccc(-c3cncc(C(N)=O)n3)c2)C1=O
